This note sets out measurements from ChEMBL document CHEMBL1147025, “Synthesis of fluorescently tagged isoprenoid bisphosphonates that inhibit protein geranylgeranylation” (Bioorg Med Chem, 2007).

Common to all, as to conditions: Homo sapiens
Assay [1] deals with K562. Briefly: Inhibition of DNA synthesis in K562 cells assessed as [3H]thymidine incorporation after 24 hrs. Type of assay: functional, cell-based. A digest of the protocol: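 K562 cells grown at 37 °C, 5% CO2 in RPMI-1640 with 10% heat-inactivated FBS. Cells at 2 × 10^5 per 200 µL exposed to bisphosphonates (diluted in water) for 24 h, pulsed with [3H]thymidine (0.04 µCi/well) for the last 2 h. Incorporation into DNA measured by liquid scintillation counting; IC50 for 24 h exposure.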

For assay [2], the system named is K562. As to the kind of experiment: Inhibition of GGPTase1 in K562 cells assessed as Rap1a geranylgeranylation after 24 hrs. Type of assay: cell-based. A digest of the protocol: (§1)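 K562 cells (5 × 10^6 per 5 mL; RPMI-1640, 10% heat-inactivated FBS, 37 °C, 5% CO2) treated 24 h with bisphosphonates diluted in water. Untreated cells served as negative control and 10 µM lovastatin as positive prenylation control. Western blotting used pan-Ras antibody (farnesylation), Rab6 antibody (GGPTase II), and an antibody recognising only unmodified Rap1a (GGPTase I).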

Assay [3] relates to K562. Briefly: Inhibition of GGPTase2 in K562 cells assessed as Rab6 geranylgeranylation after 24 hrs. Type of assay: cell-based. A digest of the protocol: as §1
The test system of assay [4] is K562. As to the kind of experiment: Inhibition of Ras farnesylation in K562 cells by Western blot analysis after 24 hrs. Type of assay: functional, cell-based. The essentials:
as §1

Broadly, the pIC50 is the IC50 on a negative log10 scale, so that one unit is a factor of ten.

pIC50: −log10 of the molar value. Activity calls are given as the source filed them. The calls are words filed in the database; no cut-off is given here.

As to `C/C(=C\CC(P(=O)(O)O)P(=O)(O)O)CC/C=C(\C)CNc1ccccc1C(=O)O`, the pIC50 in the assay on K562 [1] was less than 4.00. In addition, the outcome with K562 [2], in the assay on K562 [3] and in the assay on K562 [4] was inactive.
For `CC(C)=CCC/C(C)=C/CC(C/C=C(\C)CNc1ccccc1C(=O)O)(P(=O)(O)O)P(=O)(O)O`, the negative logarithm of the IC50 (pIC50) in the assay with K562 [1] was less than 4.00. In addition, the outcome in the assay with K562 [2] and with K562 [3] was Active. The outcome with K562 [4] was inactive.
Consider `CC(C)=CCC/C(C)=C/CC(C/C=C(\C)CC/C=C(\C)CNc1ccccc1C(=O)O)(P(=O)(O)O)P(=O)(O)O`, for which the pIC50 in the assay on K562 [1] is less than 4.00. The result with K562 [2] and with K562 [3] was Active. Also, in the assay on K562 [4], the outcome was inactive.
